Assay results taken from ChEMBL document CHEMBL4354869, “pH-Dependent Grafting of Cancer Cells with Antigenic Epitopes Promotes Selective Antibody-Mediated Cytotoxicity” (J Med Chem, 2020).
Activity calls are given as the source filed them. The rule behind the calls is not given here. Peptide text beside a SMILES is read from it. * marks the point of attachment. Dnp = O=[N+]([O-])c1ccc(*)c([N+](=O)[O-])c1

Tests used:
MDA-MB-231 [1] = test: Induction of opsonization in human MDA-MB-231 cells assessed as increase in recruitment of anti-DNP antibody to cell surface at 1 uM measured after 5 to 10 mins at pH 6 to 7.4 by AlexaFluor-488-conjugated anti-DNP antibody based flow cytometry; format: functional
Summary of the method: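 Conjugate pre-incubated 1 h RT at 20 μM in 5 mM sodium phosphate pH 9.0, diluted, then pH adjusted with citrate buffer. MDA-MB-231 (350000 cells, suspension) exposed to 1 μM for 5 or 10 min, 37 °C, pH 7.4 or 6.0, washed, stained with 25 μg/mL anti-DNP-A488 30 min at 4 °C, PFA-fixed. Flow cytometry, ≥3000 events; fold over pH 7.4 antibody-only cells.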

Lipid bilayer = test: Binding affinity to POPC large unilamellar vesicle at 1:300 ratio measured after 30 mins at pH 5 to 7.4 by circular dichroism spectroscopic analysis
Summary of the method: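 Peptide (20 μM stock in 5 mM sodium phosphate pH 8.0; 7 μM final) mixed with POPC LUVs (extruded, 100 nm pores) at 1:300, pH lowered with HCl, 30 min RT. Far-UV CD 260–200 nm in 0.1 cm cuvette, ≥5 scans averaged, liposome spectrum subtracted; expressed as mean residue molar ellipticity.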

MDA-MB-231 [2] = test: Induction of opsonization in human MDA-MB-231 cells assessed as increase in recruitment of anti-DNP antibody to cell surface at 1 uM measured after 1 hr at pH 6 to 7.4 by AlexaFluor-488-conjugated anti-DNP antibody based flow cytometry; format: functional
[3] = Drug internalization in human MDA-MB-231 cells assessed as increase in fluorescence at 1 uM measured after 30 mins at pH 6 to 7.4 in presence of FITC-labeled anti-human IgG by flow cytometric method; format: ADME, cell-based; conditions: mda-mb-231, pH 6, 0.5 h
Summary of the method: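 Control for specificity: MDA-MB-231 treated with 1 μM conjugate at pH 7.4 or 6.0 (5–10 min, 37 °C), washed, then incubated ± 25 μg/mL FITC anti-human IgG in PBS/10% FBS, 30 min at 4 °C, fixed, read by flow cytometry.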

MDA-MB-231 [4] = test: Induction of opsonization in human MDA-MB-231 cells assessed as increase in recruitment of anti-DNP antibody to cell surface at 1 uM preincubated with AlexaFluor-488-conjugated anti-DNP antibody for 30 mins followed by cell addition at pH 6 to 7.4 by flow cytometry; format: functional, cell-based
MDA-MB-231 [5] = test: Induction of opsonization in human MDA-MB-231 cells assessed as increase in recruitment of anti-DNP antibody to cell surface at 1 uM measured after 5 mins at pH 6 to 7.4 by AlexaFluor-488-conjugated anti-DNP antibody based immunofluorescence microscopic analysis; format: functional
Summary of the method: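 MDA-MB-231 grown on poly-L-lysine coverslips (~70% confluent), exposed to 1 μM conjugate 5 min at 37 °C, pH 7.4 or 6.0, methanol-fixed, stained 1 h at 37 °C with anti-DNP-A488 at 40 μg/mL, Hoechst counterstain; imaged with 20× objective.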

MDA-MB-231 [6] = test: Induction of opsonization in human MDA-MB-231 cells assessed as increase in recruitment of anti-DNP antibody to cell surface at 1 uM preincubated for 5 mins at pH 6 to 7.4 followed by pooled human serum addition and measured in presence of FITC-labeled anti-human IgG antibody based flow cytometry; format: functional
Summary of the method: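 300000 MDA-MB-231 in suspension exposed to 1 μM conjugate 5 min, 37 °C, pH 7.4 or 6.0; washed; blocked with human IgG isotype control 100 μg/mL, 20 min 4 °C; 12.5% pooled human complement serum 20 min 4 °C; then 25 μg/mL FITC anti-human IgG 30 min 4 °C; PFA-fixed, flow cytometry; fold over pH 7.4 serum-only.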

MDA-MB-231 [7] = test: (§1) Induction of complement dependent cytotoxicity against human MDA-MB-231 cells assessed as cell lysis at 1 uM incubated for 5 mins at pH 6 followed by compound washout prior to anti-DNP antibody addition for 30 mins and subsequent pooled human serum addition measured after 4 hrs by LDH release assay relative to control; format: functional
Summary of the method: (§2)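 240000 MDA-MB-231 exposed in suspension to 1 μM conjugate for 5 min, 37 °C, at pH 7.4 or 6.0, washed, 25 μg/mL unlabeled anti-DNP rabbit polyclonal 30 min 4 °C, then 12.5% pooled human complement serum in DMEM 4 h at 37 °C. Supernatant LDH (A490/A680); % lysis vs antibody-only cells without peptide.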

MDA-MB-231 [8] = test: as §1, with “7.4” for “6”, “assay” for “assay relative to control”; format: functional, cell-based; summary of the method: as §2
MDA-MB-231 [9] = test: (§3) Induction of antibody dependent cytotoxicity against human MDA-MB-231 cells assessed as increase in cell lysis incubated for 5 mins at pH 6 to 7.4 followed by compound washout prior to anti-DNP antibody addition for 30 mins and subsequent human PBMC addition at 5:1 effector to target ratio measured after 4 hrs by LDH release assay; format: functional, cell-based
MDA-MB-231 [10] = test: as §3, with “as” for “as increase in”, “lysis at 1 uM” for “lysis”, “6” for “6 to 7.4”, “assay relative to control” for “assay”; format: functional
MDA-MB-231 [11] = test: as §3, with “as” for “as increase in”, “lysis at 0.1 uM” for “lysis”, “6” for “6 to 7.4”, “assay relative to control” for “assay”; format: functional
MDA-MB-231 [12] = test: as §3, with “Cytotoxicity” for “Induction of antibody dependent cytotoxicity”, “lysis at 0.5 to 1 uM” for “lysis”, “anti-FITC polyclonal rabbit” for “anti-DNP”; format: cell-based; conditions: mda-mb-231, pH 6, 1 µM
MDA-MB-231 [13] = test: Cytotoxicity against human MDA-MB-231 cells assessed as increase in cell lysis at <=10 uM measured after 4 hrs by LDH release assay; format: cell-based; conditions: mda-mb-231, 4 h
MDA-MB-231 [14] = test: as §3, with “as” for “as increase in”, “lysis at 500 nM” for “lysis”, “haNK cell” for “PBMC”, “assay relative to control” for “assay”; format: functional
Summary of the method: (§4)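 150000 MDA-MB-231 given conjugate 5 min at 37 °C, pH 7.4 or 6.0, washed at 4 °C, 25 μg/mL anti-DNP rabbit polyclonal 30 min 4 °C, then effectors 4 h at 37 °C: single-donor PBMCs at 50:1 in RPMI 1640, or haNK (F176V CD16 NK-92, IL-2-grown) at 5:1 in MEMα. Supernatant LDH; % lysis vs antibody+effector without peptide; mean ± SEM, n = 3–12.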

MDA-MB-231 [15] = test: as §3, with “Cytotoxicity” for “Induction of antibody dependent cytotoxicity”, “lysis at 0.5 to 1 uM” for “lysis”, “anti-FITC polyclonal rabbit” for “anti-DNP”, “haNK cell” for “PBMC”; format: cell-based; conditions: mda-mb-231, pH 6, 1 µM
Summary of the method: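 150000 target cells (MDA-MB-231; also LnCap, SK-OV-3 with haNK) treated with conjugate 5 min at 37 °C, pH 7.4 or 6.0, washed, 25 μg/mL anti-FITC rabbit polyclonal 30 min 4 °C, then 4 h at 37 °C with PBMCs at 50:1 (RPMI) or haNK at 5:1 (MEMα). LDH release; % lysis relative to antibody-only pH 7.4 cells; mean ± SEM, n = 3–12.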

MDA-MB-231 [16] = test: Cytotoxicity against human MDA-MB-231 cells assessed as increase in cell lysis at 0.5 to 1 uM incubated for 5 mins at pH 6 to 7.4 followed by compound washout prior to human haNK cell addition at 5:1 effector to target ratio measured after 4 hrs by LDH release assay; format: cell-based; conditions: mda-mb-231, pH 6, 4 h
MDA-MB-231 [17] = test: as §3, with “induction of” for “increase in”, “lysis at >500 nM” for “lysis”, “haNK cell” for “PBMC”; format: functional, cell-based; summary of the method: as §4
MDA-MB-231 [18] = test: as §3, with “as” for “as increase in”, “lysis at >1 uM” for “lysis”, “6” for “6 to 7.4”; format: functional, cell-based
MDA-MB-231 [19] = test: Cytotoxicity against human MDA-MB-231 cells assessed as increase in cell lysis at 0.5 to 1 uM incubated for 5 mins at pH 6 to 7.4 followed by compound washout prior to human PBMC addition at 50:1 effector to target ratio measured after 4 hrs by LDH release assay; conditions: mda-mb-231, pH 6, 4 h

Activity (Lipid bilayer): Active
Drug uptake [3]: Not Active
Structure (SMILES): CC[C@H](C)[C@H](NC(=O)[C@@H]1CCCN1C(=O)[C@H](CC(N)=O)NC(=O)[C@H](CCC(N)=O)NC(=O)[C@H](CCC(=O)O)NC(=O)[C@@H](N)CCCCNc1ccc([N+](=O)[O-])cc1[N+](=O)[O-])C(=O)N[C@@H](Cc1ccc(O)cc1)C(=O)N[C@@H](Cc1c[nH]c2ccccc12)C(=O)N[C@@H](C)C(=O)N[C@@H](CCCNC(=N)N)C(=O)N[C@@H](Cc1ccc(O)cc1)C(=O)N[C@@H](C)C(=O)N[C@@H](CC(=O)O)C(=O)N[C@@H](Cc1c[nH]c2ccccc12)C(=O)N[C@@H](CC(C)C)C(=O)N[C@@H](Cc1ccccc1)C(=O)N[C@H](C(=O)N[C@H](C(=O)N1CCC[C@H]1C(=O)N[C@@H](CC(C)C)C(=O)N[C@@H](CC(C)C)C(=O)N[C@@H](CC(C)C)C(=O)N[C@@H](CC(C)C)C(=O)N[C@@H](CCC(=O)O)C(=O)N[C@@H](CC(C)C)C(=O)N[C@@H](C)C(=O)N[C@@H](CC(C)C)C(=O)N[C@@H](CC(C)C)C(=O)N[C@H](C(=O)N[C@@H](CC(=O)O)C(=O)N[C@@H](C)C(=O)N[C@@H](CC(=O)O)C(=O)N[C@@H](CCC(=O)O)C(=O)NCC(=O)N[C@H](C(=O)NCC(N)=O)[C@@H](C)O)C(C)C)[C@@H](C)O)[C@@H](C)O (H-K(Dnp)EQNPIYWARYADWLFTTPLLLLELALLVDADEGTG-NH2)
Activity (MDA-MB-231 [1]): Active
Activity (MDA-MB-231 [2]): Active
Activity (MDA-MB-231 [4]): Active
Activity (MDA-MB-231 [5]): Active
Activity (MDA-MB-231 [6]): Active
Activity (MDA-MB-231 [7]): 10%
Activity (MDA-MB-231 [8]): inactive
Activity (MDA-MB-231 [9]): Dose-dependent effect
Activity (MDA-MB-231 [10]): 40%
Activity (MDA-MB-231 [11]): 20%
Activity (MDA-MB-231 [12]): Non-Toxic
Activity (MDA-MB-231 [13]): Non-Toxic
Activity (MDA-MB-231 [14]): 40%
Activity (MDA-MB-231 [15]): Non-Toxic
Activity (MDA-MB-231 [16]): Non-Toxic
Activity (MDA-MB-231 [17]): inactive
Activity (MDA-MB-231 [18]): inactive
Activity (MDA-MB-231 [19]): Non-Toxic
